# Shown are actives, neighbours in structure and some others; about 2.7% of the full set was active somewhere.
# PAFAH1B2 FP inh: PAFAH1B2 enzyme inhibitors, primary screen, biochemical, fluorescence polarization, human | hit rate 1.2% among 340,000 | recombinant PAFAH1B2, FP-rhodamine activity probe | inhibition, % at 3.39 µM;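 active = inhibition above the mean of all tested compounds plus 3 SD, cut at about 24% in these data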;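 note: 0% = enzyme with DMSO and 100% = wells lacking PAFAH1B2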
# ASAP1 inh: inhibitors of human ASAP1 ArfGAP activity, primary screen, biochemical, fluorescence polarization. AID 624377, 2012. hit rate 0.19% among 360,000. inhibition, % at 16.5 µM. Arf-GAP with SH3 domain, ANK repeat and PH domain-containing protein 1 (Homo sapiens), …. ASAP1-stimulated ARF1 GTP hydrolysis, GDP FP detection; in the data active = inhibition above about 25%;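 note: 0% = vehicle with enzyme and substrate and 100% = no enzyme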
# PAFAH2 inh: PAFAH2 enzyme inhibitors, primary screen, biochemical, fluorescence polarization, human | Platelet-activating factor acetylhydrolase 2, cytoplasmic (Homo sapiens), Q99487 | recombinant PAFAH2, FP-rhodamine activity probe | inhibition, % at 3.39 µM | hit rate 0.99% among 340,000 | AID 492956, 2010;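 active = inhibition above the mean over all tested compounds plus 3 SD, cut at about 30% in these data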;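 note: inhibitors block probe labeling of enzyme so polarization drops; 0% = enzyme with DMSO and 100% = wells lacking PAFAH2 protein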
# pPAFAH inh: pPAFAH enzyme inhibitors, primary screen, biochemical, fluorescence polarization, human | recombinant pPAFAH, FP-rhodamine probe fluorescence polarization | inhibition, % at 3.39 µM | AID 463082, 2010 | Platelet-activating factor acetylhydrolase (Homo sapiens), Q13093 | hit rate 1.5% among 330,000;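 active = inhibition above the mean inhibition across the screen plus 3 SD, cut at about 25% in these data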;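 note: inhibitors block binding of the rhodamine activity-based probe so polarization drops; 0% = enzyme with DMSO and 100% = wells lacking pPAFAH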
# Target sequence (Q13093 whole entry, looked up): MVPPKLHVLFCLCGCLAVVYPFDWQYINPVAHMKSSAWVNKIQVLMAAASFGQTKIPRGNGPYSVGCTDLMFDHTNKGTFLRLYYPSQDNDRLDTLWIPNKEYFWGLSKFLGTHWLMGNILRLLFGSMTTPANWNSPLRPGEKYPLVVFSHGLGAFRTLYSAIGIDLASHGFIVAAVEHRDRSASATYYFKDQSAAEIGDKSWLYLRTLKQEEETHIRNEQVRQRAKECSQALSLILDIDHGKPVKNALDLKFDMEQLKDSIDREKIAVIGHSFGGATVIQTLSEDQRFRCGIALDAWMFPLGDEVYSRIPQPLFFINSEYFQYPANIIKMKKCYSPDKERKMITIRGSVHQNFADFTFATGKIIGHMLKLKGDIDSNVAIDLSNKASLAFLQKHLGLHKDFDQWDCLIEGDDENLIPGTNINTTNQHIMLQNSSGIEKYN
# ARFGAP1 inhibitor: inhibitors of rat ARFGAP1 GAP activity, primary screen, biochemical, fluorescence polarization, GDP tracer | ADP-ribosylation factor GTPase-activating protein 1 (Rattus norvegicus), Q62848 | Arfgap1-stimulated ARF1 GTP hydrolysis, GDP FP detection | inhibition, % at 16.5 µM | hit rate 0.26% among 360,000;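 active = inhibition above a per-plate limit, mean inhibition of low control wells plus 3 SD, cut at about 25% in these data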;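 note: 0% = DMSO wells with enzyme and 100% = wells lacking Arfgap1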
# Target sequence (Q62848 1-136 limits assumed): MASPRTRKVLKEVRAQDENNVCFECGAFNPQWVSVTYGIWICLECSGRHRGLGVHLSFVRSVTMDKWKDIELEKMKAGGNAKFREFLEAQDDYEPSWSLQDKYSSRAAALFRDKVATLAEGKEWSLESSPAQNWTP
#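 System: truncated rat Arfgap1 GAP domain / Medium: HEPES-based buffer, pH 7.5 / Also added: N-terminally truncated human ARF1-GTP substrate / Incubation: enzyme reaction 120 min at 25 °C after 20 min preincubation / Measured by: FP of antibody-bound GDP Alexa 633 tracer, ex 620/em 688 nm / Replicates: singlicate, each compound tested once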
# PAFAH1B3 inh: PAFAH1B3 enzyme inhibitors, primary screen, biochemical, fluorescence polarization, human; recombinant PAFAH1B3, FP-rhodamine probe; inhibition, % at 3.39 µM; Platelet-activating factor acetylhydrolase IB subunit alpha1 (Homo sapiens), Q15102; hit rate 0.28% among 340,000;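 active = inhibition above the screen-wide average of all tested compounds plus 3 SD, cut at about 25% in these data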;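 note: 0% = enzyme with DMSO only and 100% = wells lacking PAFAH1B3 protein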
# * = called active by the depositor; . = no result shown.
SMILES,PAFAH1B2 FP inh,ASAP1 inh,PAFAH2 inh,pPAFAH inh,ARFGAP1 inhibitor,PAFAH1B3 inh
COc1cc(C(=O)Nc2c(C(=O)O)[nH]c3ccccc23)cc(OC)c1OC,8,-6,1,.,-6,6
Cc1ccc(S(=O)(=O)Oc2ccc(C3C4=C(CCCC4=O)N(CCC(=O)O)C4=C3C(=O)CCC4)cc2Cl)cc1,39*,-7,6,2,6,3
Nc1[nH]c(C(=O)c2ccccc2)c(-c2ccc(F)cc2)c1C(=O)c1c[nH]c2ccccc12,.,2,.,.,6,.
O=C(C=Cc1ccco1)c1cc(Cl)ccc1O,3,2,6,.,-2,5
COc1cccc(C(=O)N[C@H](C(=O)N2CCC[C@H]2C(=O)NCc2ccccc2)C(C)C)c1,.,1,.,.,7,.
O=C(O)c1ccc(CSCc2ccccc2Cl)o1,30*,-12,-1,4,-8,13
COCCCn1c(SCc2ccc(OC)cc2)nc2cc(OC)c(OC)cc2c1=N,7,19,5,25*,19,12
CC1=C(C(=O)N(C)C)CC(CC(=O)NC(c2ccccc2)c2ccccc2)C(=O)N1CCC1=CCCCC1 (stereo not drawn),.,-8,.,.,4,.
CC(NC(=O)COC(=O)c1cc(Cl)ccc1O)C1CC2CCC1C2 (stereo not drawn),26*,5,29,7,4,4
COC(=O)c1c(C)[nH]c(C(=O)COC(=O)CCNS(=O)(=O)c2cccc(C(F)(F)F)c2)c1C,-6,-14,-1,33*,5,0
COc1ccc2[nH]c(C(=O)NCCN3CCOCC3)cc2c1,36*,-4,5,-4,-2,6
CC(C)(C)CC(C)(C)c1ccc(O)c(CN2CCN(CCC#N)CC2)c1,41*,9,-4,11,-4,-1
CN1CCCCC(NC(=O)COCc2ccccc2)C1=O (stereo not drawn),.,9,.,.,7,.
O=C(Nc1nccs1)C1CC=CCC1 (stereo not drawn),1,-6,-7,9,-7,2
O=C(O)c1ccc(NS(=O)(=O)c2ccc(Cl)c(Cl)c2)cc1O,33*,-5,2,5,-10,2
C=CCOc1ccc(/C=C/C(=O)OCC(=O)NCCc2ccccc2)cc1,-2,24,28,6,14,-2
CCCCNC(=O)N1CCc2ccccc2C1,-1,-13,-7,5,1,-4
Cc1ccc(S(=O)(=O)N(C)[C@H]2C[C@H]3c4[nH]c5cccc(-c6ccccc6)c5c4CCN3C(=O)[C@H]2[C@H](C)O)cc1,.,5,.,.,8,.
O=C(NCCCO)c1ccc2nc(-c3ccco3)c(-c3ccco3)nc2c1,18,5,33*,.,4,29*
O=C(O)c1cc(O)c2c(c1)[C@@H]([C@H]1c3cc(C(=O)O)cc(O)c3C(=O)c3c(O[C@@H]4O[C@H](CO)[C@@H](O)[C@H](O)[C@H]4O)cccc31)c1cccc(O[C@@H]3O[C@H](CO)[C@@H](O)[C@H](O)[C@H]3O)c1C2=O,.,.,.,95*,.,.
CC1CCN(S(=O)(=O)c2cccc(C(=O)N(C)C3CCS(=O)(=O)C3)c2)CC1 (stereo not drawn),33*,-6,-5,2,14,7
CCCCCCSc1nnc2[nH]c(=O)cc(N)n12,26*,4,2,1,-5,4
CC(C)CC1C(=O)N(Cc2cn(CCC3OCCO3)nn2)CCS(=O)(=O)N1Cc1ccc(-c2cccc(N(C)C)c2)cc1 (stereo not drawn),.,7,.,.,-4,.
COc1ccc(O)c(/C=N/Nc2nc3ccccc3[nH]2)c1,9,7,-6,6,-1,2
COc1cc(C2Nc3cccc4cccc(c34)N2)cc(OC)c1OC(C)=O,7,0,-8,11,-5,32*
SMILES,PAFAH1B2 FP inh,ASAP1 inh,PAFAH2 inh,pPAFAH inh,ARFGAP1 inhibitor,PAFAH1B3 inh
O=C(O)CSc1cc(NS(=O)(=O)c2ccc(Br)cc2)c2ccccc2c1O,52*,3,42*,16,-1,63*
COc1ccc(-c2coc3c(C)c4oc(=O)c(CC(=O)O)c(C)c4cc23)cc1,7,10,4,.,-2,5
C=CCN1CC(COCc2ccccc2)OCCS1(=O)=O (stereo not drawn),.,-17,.,.,-8,.
Nc1nc(-c2ccco2)cs1,6,11,-1,8,5,10
CSc1ccc(CN(C)C(=O)c2ccc(S(=O)(=O)Nc3ccccc3)cc2)cc1,4,-7,3,32*,8,-6
CC(NC(=O)COC(=O)C1=COCCO1)C12CC3CC(CC(C3)C1)C2 (stereo not drawn),25*,1,52*,4,0,-6
Cc1cccc(-n2ccc(=O)c(C(=O)Nc3ccc(S(=O)(=O)Nc4nccs4)cc3)n2)c1,0,-4,13,6,1,11
Cc1cccc(C)c1NC(=O)C(CCc1ccccc1)N1CCC(c2ccccc2)CC1 (stereo not drawn),.,12,.,.,-2,.
O=C(O)c1cc(NS(=O)(=O)c2ccc(F)cc2)cc(NS(=O)(=O)c2ccc(F)cc2)c1,42*,5,32*,15,11,5
O=C1CC(SCCc2nc3ccccc3[nH]2)C(=O)N1c1ccc(Cl)cc1 (stereo not drawn),32*,1,-7,2,1,1
CCCc1c(-c2cccc(Br)c2)ncn1CCc1ccccc1OC,.,3,.,.,-8,.
Cc1cc(-c2nc3cccnc3s2)ccc1NS(=O)(=O)c1cccs1,8,-12,5,33*,4,2
O=C(COC(=O)CC1CC2CCC1C2)NC(=O)NCc1ccco1 (stereo not drawn),25*,-5,5,7,-1,0
O=[N+]([O-])c1cc(-c2cnc3ccccc3n2)ccc1Oc1ccc(F)cc1,58*,7,-12,11,-5,6
CCC(=O)Nc1ccc(C(=O)OCC(=O)c2ccc(C)c([N+](=O)[O-])c2)cc1,-3,2,13,5,2,11
CCOC(=O)C1=CCC(c2ccc([N+](=O)[O-])cc2)N(S(=O)(=O)c2ccc(C)cc2)C1 (stereo not drawn),.,-5,.,.,-6,.
Cc1[nH]nc2c1C(c1ccc(Br)cc1)N(Cc1ccccc1)C2=O (stereo not drawn),.,1,.,.,-3,.
CC(=O)N(C)C[C@@H]1Oc2cc(Br)ccc2S(=O)(=O)N([C@H](C)CO)C[C@@H]1C,.,-5,.,.,-7,.
CCOC(=O)N/N=C/c1ccc(OCCSc2ccc(Cl)cc2)c(OC)c1,18,3,1,34*,-8,3
COc1ccc(N=Nc2cc(OC)c(N)cc2OC)cc1,4,-6,-1,.,1,6
